≈ marks a conversion by molar mass, not a printed value. Calls of active or inactive are those of the source. The rule behind the calls is not given here.
Legend:
Assay type in all cases: functional, cell-based
L5178Y [1] = assay: Cytotoxicity against mouse L5178Y cells by MTT assay
Procedure, shortened: (§1)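 MTT viability read-out on L5178Y, HeLa and PC12 cells over 0.1-10 µg/mL, with EC50 values given in µg/mL; a positive control was run alongside. Other details follow an earlier protocol.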

PC-12 [2] = assay: Cytotoxicity against rat PC12 cells by MTT assay; procedure, shortened: as §1
HeLa [3] = assay: Cytotoxicity against human HeLa cells by MTT assay; procedure, shortened: as §1
L5178Y [4] = assay: Cytotoxicity against mouse L5178Y cells at 0.1 to 10 ug/ml by MTT assay; procedure, shortened: as §1
PC-12 [5] = assay: Cytotoxicity against rat PC12 cells at 0.1 to 10 ug/ml by MTT assay; procedure, shortened: as §1
HeLa [6] = assay: Cytotoxicity against human HeLa cells at 0.1 to 10 ug/ml by MTT assay; procedure, shortened: as §1

SMILES | EC50 (L5178Y [1]) [µg/mL] | EC50 (PC-12 [2]) [µg/mL] | EC50 (HeLa [3]) [µg/mL] | Activity (L5178Y [4]) | Activity (PC-12 [5]) | Activity (HeLa [6])
C/C=C/C=C/C=C/C(=O)O[C@@H]1C=C2COC(=O)[C@]2(O)[C@@]2(C)CCCC(C)(C)[C@H]12 | 1.9 (≈ 4.92 µM) | > 10 | 7.5 (≈ 19.4 µM) |  |  | 
CC1=CC(=O)[C@H]2C(C)(C)C[C@H](O)C[C@]2(C)[C@@]1(O)CO |  |  |  | inactive | inactive | inactive
CC1=CC(=O)[C@H]2C(C)(C)[C@@H](O)CC[C@]2(C)[C@@]1(O)CO |  |  |  | inactive | inactive | inactive
CC1=CC(=O)[C@H]2C(C)(C)[C@@H](O)CC[C@]2(C)[C@H]1CO |  |  |  | inactive | inactive | inactive
CC1=CC(=O)[C@H]2C(C)(C)C[C@H](O)C[C@]2(C)[C@H]1CO |  |  |  | inactive | inactive | inactive
CC1(C)CCC[C@@]2(C)[C@H]1[C@H](OC(=O)/C=C/C=C/C=O)C=C1COC(=O)[C@@]12O [USTUSOLATE E] | 0.6 (≈ 1.6 µM) | 7.2 (≈ 19.2 µM) | 5.9 (≈ 15.8 µM) |  |  | 
CC(O)C(O)/C=C/C=C/C(=O)O[C@@H]1C=C2COC(=O)[C@]2(O)[C@@]2(C)CCCC(C)(C)[C@H]12 (stereo in doubt; 9) |  |  |  | inactive | inactive | inactive
CC(O)C(O)/C=C/C=C/C(=O)O[C@@H]1C=C2COC(=O)[C@]2(O)[C@@]2(C)CCCC(C)(C)[C@H]12 (stereo in doubt; 8) |  |  |  | inactive | inactive | inactive
CC1(C)C[C@H](O)C[C@@]2(C)[C@H]1[C@H](O)C=C1COC(=O)[C@@]12O |  |  |  | inactive | inactive | inactive
CC1(C)CCC[C@@]2(C)[C@H]1[C@H](OC(=O)/C=C/C=C/C(=O)O)C=C1COC(=O)[C@@]12O | 5.3 (≈ 13.6 µM) | > 10 | > 10 |  |  | 

Source: ChEMBL document CHEMBL1154305, “Drimane sesquiterpenoids from the fungus Aspergillus ustus isolated from the marine sponge Suberites domuncula” (J Nat Prod, 2009)
